# Data reported in ChEMBL document CHEMBL4689842, “EUbOPEN Chemogenomics Library wave 1” (2021).
# Test system: U2OS
# Test: Multiplex assay against U2OS
# Type: toxicity, cell-based
# Conditions: human
# Summary of the method: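 Live cells carried four stains from seeding: Hoechst33342, BioTracker Green Microtubule Cytoskeleton Dye, MitoTracker Red and Annexin V Alexa Fluor 680. They were imaged on a CQ1 microscope at 37°C and 5% CO2 after compound addition. Using CellPathfinder machine-learning gating, cells were split into Hoechst high-intensity objects or normal cells, normal cells into healthy, pyknosed or fragmented nuclei, and pyknosed cells into mitotic or apoptotic; tubulin, mitochondrial-mass and membrane-permeability phenotypes are per cents of healthy-nucleus cells.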
# [1] = 12 h, 1 µM, compound concentration 1 uM, replicate 1
# [2] = 12 h, 1 µM, compound concentration 1 uM, replicate 2
# [3] = 12 h, 10 µM, compound concentration 10 uM, replicate 1
# [4] = 12 h, 10 µM, compound concentration 10 uM, replicate 2
# [5] = 24 h, 1 µM, compound concentration 1 uM, replicate 1
# [6] = 24 h, 1 µM, compound concentration 1 uM, replicate 2
# [7] = 24 h, 10 µM, compound concentration 10 uM, replicate 1
# [8] = 24 h, 10 µM, compound concentration 10 uM, replicate 2
# [9] = 48 h, 1 µM, compound concentration 1 uM, replicate 1
# [10] = 48 h, 1 µM, compound concentration 1 uM, replicate 2
# [11] = 48 h, 10 µM, compound concentration 10 uM, replicate 1
# [12] = 48 h, 10 µM, compound concentration 10 uM, replicate 2
smiles,measurement,setting,value
Cc1nc(-c2ccc(-c3ccc(C(=O)N4CCc5cc6c(cc54)C4(CCN(C)CC4)CO6)cc3)c(C)c2)no1 [SB-224289],Population Apoptotic (%),[1],50%
same,Population Fragmented Nuclei (%),[1],11%
same,Population Healthy Nuclei (%),[1],74%
same,Population Hoechst High Intensity Objects (%),[1],8%
same,Population Membrane Permeable-Phenotype (%),[1],6%
same,Population Mitochondria Different-Phenotype (%),[1],43%
same,Population Mitotic Cells (%),[1],50%
same,Population Normal (%),[1],91%
same,Population Pyknosed Nuclei (%),[1],13%
same,Population Tubulin-Different-Phenotype (%),[1],46%
same,Total Cell Count,[1],130
same,Population Apoptotic (%),[2],28%
same,Population Fragmented Nuclei (%),[2],4%
same,Population Healthy Nuclei (%),[2],81%
same,Population Hoechst High Intensity Objects (%),[2],12%
same,Population Membrane Permeable-Phenotype (%),[2],10%
same,Population Mitochondria Different-Phenotype (%),[2],42%
same,Population Mitotic Cells (%),[2],71%
same,Population Normal (%),[2],87%
same,Population Pyknosed Nuclei (%),[2],14%
same,Population Tubulin-Different-Phenotype (%),[2],37%
same,Total Cell Count,[2],65
same,Population Apoptotic (%),[3],62%
same,Population Fragmented Nuclei (%),[3],19%
same,Population Healthy Nuclei (%),[3],61%
same,Population Hoechst High Intensity Objects (%),[3],7%
same,Population Membrane Permeable-Phenotype (%),[3],45%
same,Population Mitochondria Different-Phenotype (%),[3],98%
same,Population Mitotic Cells (%),[3],37%
same,Population Normal (%),[3],92%
same,Population Pyknosed Nuclei (%),[3],19%
same,Population Tubulin-Different-Phenotype (%),[3],98%
same,Total Cell Count,[3],147
same,Population Apoptotic (%),[4],63%
same,Population Fragmented Nuclei (%),[4],7%
same,Population Healthy Nuclei (%),[4],77%
same,Population Hoechst High Intensity Objects (%),[4],11%
same,Population Membrane Permeable-Phenotype (%),[4],54%
same,Population Mitochondria Different-Phenotype (%),[4],100%
same,Population Mitotic Cells (%),[4],36%
same,Population Normal (%),[4],88%
same,Population Pyknosed Nuclei (%),[4],15%
same,Population Tubulin-Different-Phenotype (%),[4],100%
same,Total Cell Count,[4],56
same,Population Apoptotic (%),[5],53%
same,Population Healthy Nuclei (%),[5],75%
same,Population Hoechst High Intensity Objects (%),[5],6%
same,Population Membrane Permeable-Phenotype (%),[5],4%
same,Population Mitochondria Different-Phenotype (%),[5],40%
same,Population Mitotic Cells (%),[5],46%
same,Population Normal (%),[5],93%
same,Population Pyknosed Nuclei (%),[5],9%
same,Population Tubulin-Different-Phenotype (%),[5],25%
same,Total Cell Count,[5],152
same,Population Apoptotic (%),[6],0%
same,Population Fragmented Nuclei (%),[6],15%
same,Population Healthy Nuclei (%),[6],77%
same,Population Hoechst High Intensity Objects (%),[6],9%
same,Population Membrane Permeable-Phenotype (%),[6],6%
same,Population Mitochondria Different-Phenotype (%),[6],38%
same,Population Mitotic Cells (%),[6],100%
same,Population Normal (%),[6],90%
same,Population Pyknosed Nuclei (%),[6],7%
same,Population Tubulin-Different-Phenotype (%),[6],22%
same,Total Cell Count,[6],73
same,Population Apoptotic (%),[7],75%
same,Population Fragmented Nuclei (%),[7],24%
same,Population Healthy Nuclei (%),[7],51%
same,Population Hoechst High Intensity Objects (%),[7],9%
same,Population Membrane Permeable-Phenotype (%),[7],84%
same,Population Mitochondria Different-Phenotype (%),[7],98%
same,Population Mitotic Cells (%),[7],25%
same,Population Normal (%),[7],90%
same,Population Pyknosed Nuclei (%),[7],23%
same,Population Tubulin-Different-Phenotype (%),[7],98%
same,Total Cell Count,[7],171
same,Population Apoptotic (%),[8],76%
same,Population Fragmented Nuclei (%),[8],16%
same,Population Healthy Nuclei (%),[8],56%
same,Population Hoechst High Intensity Objects (%),[8],11%
same,Population Membrane Permeable-Phenotype (%),[8],86%
same,Population Mitochondria Different-Phenotype (%),[8],100%
same,Population Mitotic Cells (%),[8],23%
same,Population Normal (%),[8],88%
same,Population Pyknosed Nuclei (%),[8],26%
same,Population Tubulin-Different-Phenotype (%),[8],100%
same,Total Cell Count,[8],63
same,Population Apoptotic (%),[9],54%
same,Population Fragmented Nuclei (%),[9],12%
same,Population Healthy Nuclei (%),[9],77%
same,Population Hoechst High Intensity Objects (%),[9],6%
same,Population Membrane Permeable-Phenotype (%),[9],3%
same,Population Mitochondria Different-Phenotype (%),[9],15%
same,Population Mitotic Cells (%),[9],45%
same,Population Normal (%),[9],93%
same,Population Tubulin-Different-Phenotype (%),[9],15%
same,Total Cell Count,[9],156
same,Population Apoptotic (%),[10],50%
same,Population Fragmented Nuclei (%),[10],9%
same,Population Healthy Nuclei (%),[10],80%
same,Population Hoechst High Intensity Objects (%),[10],9%
same,Population Membrane Permeable-Phenotype (%),[10],8%
same,Population Mitochondria Different-Phenotype (%),[10],14%
same,Population Mitotic Cells (%),[10],50%
same,Population Normal (%),[10],90%
same,Population Pyknosed Nuclei (%),[10],10%
same,Population Tubulin-Different-Phenotype (%),[10],11%
same,Total Cell Count,[10],88
same,Population Apoptotic (%),[11],81%
same,Population Fragmented Nuclei (%),[11],27%
same,Population Healthy Nuclei (%),[11],28%
same,Population Hoechst High Intensity Objects (%),[11],15%
same,Population Membrane Permeable-Phenotype (%),[11],94%
same,Population Mitochondria Different-Phenotype (%),[11],97%
same,Population Mitotic Cells (%),[11],18%
same,Population Normal (%),[11],84%
same,Population Pyknosed Nuclei (%),[11],44%
same,Population Tubulin-Different-Phenotype (%),[11],97%
same,Total Cell Count,[11],225
same,Population Apoptotic (%),[12],88%
same,Population Fragmented Nuclei (%),[12],8%
same,Population Healthy Nuclei (%),[12],46%
same,Population Hoechst High Intensity Objects (%),[12],18%
same,Population Membrane Permeable-Phenotype (%),[12],75%
same,Population Mitochondria Different-Phenotype (%),[12],100%
same,Population Mitotic Cells (%),[12],11%
same,Population Normal (%),[12],81%
same,Population Pyknosed Nuclei (%),[12],45%
same,Population Tubulin-Different-Phenotype (%),[12],100%
same,Total Cell Count,[12],85
Cc1nc(-c2cn3c(n2)-c2ccc(-c4cnn(C(C)(C)C(N)=O)c4)cc2OCC3)n(C(C)C)n1 [TASELISIB],Population Apoptotic (%),[1],54%
same,Population Fragmented Nuclei (%),[1],3%
same,Population Healthy Nuclei (%),[1],84%
same,Population Hoechst High Intensity Objects (%),[1],2%
same,Population Membrane Permeable-Phenotype (%),[1],16%
same,Population Mitochondria Different-Phenotype (%),[1],10%
same,Population Mitotic Cells (%),[1],45%
same,Population Normal (%),[1],97%
same,Population Pyknosed Nuclei (%),[1],11%
same,Population Tubulin-Different-Phenotype (%),[1],9%
same,Total Cell Count,[1],181
same,Population Apoptotic (%),[2],16%
same,Population Fragmented Nuclei (%),[2],12%
same,Population Healthy Nuclei (%),[2],77%
same,Population Hoechst High Intensity Objects (%),[2],12%
same,Population Membrane Permeable-Phenotype (%),[2],27%
same,Population Mitochondria Different-Phenotype (%),[2],20%
same,Population Mitotic Cells (%),[2],83%
same,Population Normal (%),[2],87%
same,Population Pyknosed Nuclei (%),[2],9%
same,Population Tubulin-Different-Phenotype (%),[2],25%
same,Total Cell Count,[2],89
same,Population Apoptotic (%),[3],44%
same,Population Fragmented Nuclei (%),[3],5%
same,Population Healthy Nuclei (%),[3],89%
same,Population Hoechst High Intensity Objects (%),[3],2%
same,Population Membrane Permeable-Phenotype (%),[3],12%
same,Population Mitochondria Different-Phenotype (%),[3],19%
same,Population Mitotic Cells (%),[3],55%
same,Population Normal (%),[3],97%
same,Population Pyknosed Nuclei (%),[3],5%
same,Population Tubulin-Different-Phenotype (%),[3],24%
same,Total Cell Count,[3],166
same,Population Apoptotic (%),[4],55%
same,Population Fragmented Nuclei (%),[4],9%
same,Population Healthy Nuclei (%),[4],78%
same,Population Hoechst High Intensity Objects (%),[4],16%
same,Population Membrane Permeable-Phenotype (%),[4],18%
same,Population Mitochondria Different-Phenotype (%),[4],12%
same,Population Mitotic Cells (%),[4],44%
same,Population Normal (%),[4],83%
same,Population Pyknosed Nuclei (%),[4],12%
same,Population Tubulin-Different-Phenotype (%),[4],12%
same,Total Cell Count,[4],65
same,Population Apoptotic (%),[5],40%
same,Population Fragmented Nuclei (%),[5],6%
same,Population Healthy Nuclei (%),[5],80%
same,Population Hoechst High Intensity Objects (%),[5],4%
same,Population Membrane Permeable-Phenotype (%),[5],15%
same,Population Mitotic Cells (%),[5],59%
same,Population Normal (%),[5],95%
same,Population Pyknosed Nuclei (%),[5],13%
same,Population Tubulin-Different-Phenotype (%),[5],12%
same,Total Cell Count,[5],240
same,Population Apoptotic (%),[6],27%
same,Population Fragmented Nuclei (%),[6],20%
same,Population Healthy Nuclei (%),[6],64%
same,Population Hoechst High Intensity Objects (%),[6],6%
same,Population Membrane Permeable-Phenotype (%),[6],21%
same,Population Mitochondria Different-Phenotype (%),[6],6%
same,Population Mitotic Cells (%),[6],72%
same,Population Normal (%),[6],93%
same,Population Pyknosed Nuclei (%),[6],15%
same,Population Tubulin-Different-Phenotype (%),[6],29%
same,Total Cell Count,[6],91
same,Population Apoptotic (%),[7],27%
same,Population Healthy Nuclei (%),[7],91%
same,Population Hoechst High Intensity Objects (%),[7],1%
same,Population Mitochondria Different-Phenotype (%),[7],11%
same,Population Mitotic Cells (%),[7],72%
same,Population Normal (%),[7],98%
same,Population Pyknosed Nuclei (%),[7],4%
same,Population Tubulin-Different-Phenotype (%),[7],26%
same,Total Cell Count,[7],168
same,Population Apoptotic (%),[8],60%
same,Population Fragmented Nuclei (%),[8],4%
same,Population Healthy Nuclei (%),[8],83%
same,Population Hoechst High Intensity Objects (%),[8],4%
same,Population Membrane Permeable-Phenotype (%),[8],13%
same,Population Mitochondria Different-Phenotype (%),[8],15%
same,Population Mitotic Cells (%),[8],40%
same,Population Normal (%),[8],95%
same,Population Pyknosed Nuclei (%),[8],11%
same,Population Tubulin-Different-Phenotype (%),[8],20%
same,Total Cell Count,[8],67
